Assay outcomes: PubChem BioAssay, several laboratories
This is a sample that favours compounds with a hit; in the whole collection about 9.6% have one here.
BaF3 parental: parental Ba/F3 viability inhibition as JAK2V617F counter-screen; CellTiter-Glo ATP luminescence; inhibition, % at 5.6 µM; actives 1.1% (n = 220,000);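 active = inhibition above a per-campaign cutoff, the mean inhibition of all tested compounds plus 3 SD, cut at about 27% in these data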;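 also: 0% = DMSO wells and 100% = JAK Inhibitor I control wells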
Ba/F3 V617F tox: reduce viability of Ba/F3 cells dependent on JAK2V617F; actives 1.1% (n = 220,000); AID 1446; inhibition, % at 5.6 µM; Ba/F3 EpoR-JAK2V617F viability, ATP luminescence;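 active = inhibition above the campaign mean plus 3 SD over all tested compounds, cut at about 24% in these data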;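 also: cytokine-independent growth of Ba/F3 cells driven by EpoR plus mutant JAK2; 0% = DMSO-treated cells and 100% = JAK inhibitor I control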
Lmaj promast: inhibitors of Leishmania major promastigote growth | Leishmania major promastigotes, resazurin fluorescence viability | inhibition, % at 10 µM | actives 9% (n = 200,000); in the data active = inhibition above about 50%;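 also: promastigotes grown with compound for 44 hours at 28 °C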
MT stabilize HCS: stabilizes microtubules in HeLa cells | HeLa tubulin immunostaining HCS, 24 h; share of cells brighter than vehicle mean+2SD | % tubulin-high responders, % at 10 µM | actives 0.83% (n = 200,000);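 active = plate Z-score above 3 for both tubulin-high and condensed-nucleus cell shares, with cell loss under 80%, at 10 µM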;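 also: anti alpha tubulin signal scored within the nucleus-defined area of each cell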
bCat nuc transl: alters nuclear translocation of beta-catenin in HeLa cells | nuclear translocation activity, % at 5 µM | AID 1665 | actives 0.3% (n = 190,000) | immunofluorescence imaging;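 active = nuclear translocation activity above 50% at 5 µM, with a well cell count of 50 or more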;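 also: per-cell ratio of nuclear to cytoplasmic median beta-catenin stain intensity; plate controls were DMSO negative control for no effect and GSK-3 inhibitor IX positive control for full effect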
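Test system: human HeLa cell line; Doses: 5 µM primary, 0.02–20 µM confirmation; Incubation: 24 h compound exposure, 37°C; Detection: beta-catenin immunofluorescence imaging with DAPI; Read-out: beta-catenin nuclear/cytoplasmic ratio, % activation.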
APP transl inh: APP translation inhibition; SH-SY5Y APP 5'UTR-luciferase reporter, luminescence; inhibition, % at 2 µM; actives 0.82% (n = 190,000); AID 1285;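 active = inhibition above a set limit, derived from the sample mean plus 3 SD, cut at about 45% in these data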
Numbers without * were called inactive; . = no result shown.

SMILES	BaF3 parental	Ba/F3 V617F tox	Lmaj promast	MT stabilize HCS	bCat nuc transl	APP transl inh
Cc1cccc(CN(C)C)c1OC(=O)N(C)C	0.3	-1.8	-3.2	2.6	4.5	2.7
CNc1cc(Cl)c2nonc2c1[N+](=O)[O-]	79.3*	49.6*	74.5*	3.8	-3.6	84.5*
CCN1C(=O)/C(=C\c2ccc([N+](=O)[O-])s2)C(=O)NC1=S	7.0	-0.9	99.4*	1.2	-4.0	9.6
c1csc(CN2CCNCC2)c1	2.6	-2.6	-4.5	1.2	-4.1	-27.2
COc1cccc(C(=O)C2CCCN(C3CCOCC3)C2)c1 (stereo not given)	9.3	0.2	88.2*	1.6	-2.6	10.6
CCOC(=O)C(O)(c1cn(C)c2ccccc12)C(F)(F)F (stereo not given)	4.7	5.6	0.0	5.3	-1.8	0.1
O=[N+]([O-])c1ccc(N2CCOCC2)c2ccncc12	6.2	-3.8	20.5	2.6	-2.6	13.4
C=CC(C)C(C(=O)c1ccccc1)N(C)C (stereo not given)	30.7*	27.1*	-0.3	5.2	-3.1	-8.2
Cc1cc(OC(=O)N(C)C)nc(-c2ccc(C)c(Cl)c2)n1	3.4	-0.2	.	.	-0.2	.
CN(C)C(Cc1ccccc1)C(=O)c1ccccc1 (stereo not given)	34.3*	12.3	-1.1	3.3	-1.2	0.6
O=C(COc1ccc(Cl)cc1Cl)N1CCN(C/C=C/c2ccccc2)CC1	7.6	1.6	88.7*	1.7	.	15.2
O=C(COc1ccccc1)N1CCN(CCN2C(=O)c3cccc4cccc(c34)C2=O)CC1	6.1	0.5	58.3*	1.1	-1.4	-19.4
O=P(C(c1c[nH]c2ccccc12)N1CCOCC1)(N1CCOCC1)N1CCOCC1 (stereo not given)	0.9	1.7	-5.5	4.0	.	-7.3
CCOC(=O)c1c(N)n(Cc2ccc(OC)cc2)c2nc3ccccc3nc12	2.6	1.3	96.2*	4.9	0.7	8.5
CCCCNC(=O)c1c(N)n(CCCOC)c2nc3ccccc3nc12	4.4	1.3	19.3	3.6	.	9.3
COC(=O)c1c(N)n(Cc2ccc(OC)cc2)c2nc3ccccc3nc12	3.4	-1.2	52.4*	5.1	-6.8	0.6
CCOC(=O)c1c(N)n(CCCOC(=O)c2ccco2)c2nc3ccccc3nc12	1.1	0.2	82.2*	1.4	-4.5	-7.7
COc1ccc(OC)c(N2C(=O)NC(=O)/C(=C/c3ccc([N+](=O)[O-])s3)C2=O)c1	4.2	2.4	96.8*	1.6	0.6	-16.2
Cc1ccc(C(=O)C2CN3CCC2CC3)cc1 (stereo not given)	0.1	-4.7	73.5*	2.0	0.0	-3.4
FC(F)(F)c1ccc(CN2CCNCC2)cc1	1.0	-2.8	95.6*	4.8	-2.8	-5.2
CCNC(=S)N1CCn2cccc2C1c1cccnc1 (stereo not given)	-2.5	-4.8	70.4*	2.9	1.2	7.9
COC(=O)CC1(CC(=O)OC)C(=O)NC(=O)NC1=O	-3.1	-5.4	1.2	5.5	-3.8	0.2
Cc1ccc(C(=O)C2CN(C)CC2C(=O)c2ccc(C)cc2)cc1 (stereo not given)	4.2	-1.7	1.7	1.5	-0.6	-48.0
COCCOC(=O)c1c(N)n(Cc2ccc(OC)cc2)c2nc3ccccc3nc12	1.1	-1.4	88.7*	2.8	1.8	14.4
Cc1[nH]c2c(C(F)(F)F)cccc2c1CCN	10.8	4.0	0.7	2.1	.	47.6*
SMILES	BaF3 parental	Ba/F3 V617F tox	Lmaj promast	MT stabilize HCS	bCat nuc transl	APP transl inh
COP(=O)(OC)C(NC(=O)C(C)(C)C)=C(Cl)Cl	-0.7	-3.5	0.8	1.9	-2.0	-0.9
COc1ccc(C(=O)C2CCCN(C3CSCCSC3)C2)c(C)c1 (stereo not given)	5.6	-2.5	97.2*	3.7	1.0	-11.0
CN(c1ccc(OCC(=O)N2CCN(C/C=C/c3ccccc3)CC2)cc1)S(=O)(=O)c1cccs1	0.1	1.7	.	.	2.7	.
O=C(COc1ccccc1F)N1CCN(CCN2C(=O)c3cccc4cccc(c34)C2=O)CC1	6.7	0.4	44.5	3.0	1.4	-10.1
COc1ccc(C(=O)C2CCCN(C3CSCCSC3)C2)c(OC)c1 (stereo not given)	3.1	-1.2	20.9	2.3	-0.1	7.5
COCCNC(=O)c1c(N)n(CCC(C)C)c2nc3ccccc3nc12	-0.2	-5.2	100.2*	1.6	.	3.2
Cc1ccc(/C=C2\C(=O)NC(=O)N(CCc3ccc(F)cc3)C2=O)s1	0.3	3.4	3.5	2.6	-5.9	0.4
CC(C)[C@]12O[C@H]1[C@@H]1O[C@]13[C@]1(O[C@H]1C[C@H]1C4=C(CC[C@@]13C)C(=O)OC4)[C@@H]2O	104.7*	99.1*	.	.	29.6	.
CC(C)N(CCC(C(N)=O)(c1ccccc1)c1ccccn1)C(C)C (stereo not given)	10.5	1.7	-5.5	1.5	-0.9	-22.4
CC(=O)N1CCC(N2CCCC(C(=O)c3cccc(Cl)c3)C2)CC1 (stereo not given)	1.2	-1.1	92.2*	2.8	0.3	-13.3
CCOC(=O)c1c(NS(=O)(=O)c2ccccc2)n(CCCOC)c2nc3ccccc3nc12	5.5	-1.2	96.0*	2.2	0.6	-11.2
Cc1cc([P+](=O)O)c(C)n1-c1ccc(Br)cc1	2.2	-2.1	-4.3	1.9	-0.4	23.7
O=C1NC(=O)C(CCc2ccncc2)(Cc2ccc([N+](=O)[O-])cc2)C(=O)N1	3.5	-0.8	-3.8	2.9	-1.5	-4.4
CCCNC(=O)c1c(N)n(Cc2ccc3c(c2)OCO3)c2nc3ccccc3nc12	5.5	2.2	-0.1	20.6	.	6.2
C=CCn1c(O)c(C(C)=NCCC(c2ccccc2)c2ccccc2)c(=O)[nH]c1=O	6.4	4.2	9.8	1.8	-1.5	8.7
CCCCCn1c(NC(=O)c2ccco2)c(C(=O)OCC)c2nc3ccccc3nc21	0.7	1.6	10.1	2.9	-0.8	-2.8
O=C1CCCN1CC#CCN1CCCC1	0.0	-4.5	.	.	-1.4	.
COCCCn1c(N)c(C(=O)OCCOC)c2nc3ccccc3nc21	1.4	1.7	4.4	3.6	1.7	-0.1
OCCN(CC#CC(O)(c1ccccc1)C1CCCC1)CCO (stereo not given)	3.1	2.1	-5.0	5.9	-0.4	-0.6
CC[N+]12CCC(CC1)C(=C(c1ccccc1)c1ccccc1)C2	28.6*	8.5	-7.5	5.1	-2.5	-6.5
OCC1(CO)COC(c2cccnc2)N1 (stereo not given)	5.3	-0.9	-5.5	5.3	-5.3	-20.4
CCn1c(O)c(C=NCCc2c[nH]c3ccccc23)c(=O)[nH]c1=O	7.2	-0.4	-7.6	2.6	.	-20.6
C=CCn1c(O)c(C(C)=NCCCn2ccnc2)c(=O)[nH]c1=O	-0.5	0.0	.	.	0.1	.
Cc1ccc(-n2cc(CNC(C)Cc3cnccn3)c(-c3cccc(C)c3)n2)cc1 (stereo not given)	6.8	1.4	65.1*	2.6	-1.6	-1.4
C[N+]1=C(/C=C/Nc2ccccc2)C(C)(C)c2ccccc21	61.3*	59.2*	33.6	6.7	-0.8	-16.1
